# ChEMBL document CHEMBL1926614, “Substituted thiazoles V. synthesis and antitumor activity of novel thiazolo[2,3-b]quinazoline and pyrido[4,3-d]thiazolo[3,2-a]pyrimidine analogues” (2012)
# Active and inactive are the calls of the source. No cut-off for these calls is given here.
# Columns and labels:
# Type in all cases: functional
# [1] = Cytotoxicity against human CNS cancer cells after 48 hrs by coulter counting; conditions: Cancer cell lines
# Outline: (§1)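 NCI 60-cell-line panel covering nine tumour subpanels, tested over a 5-log dose range. Compounds were dissolved in DMSO and diluted in phosphate-buffered saline to a final DMSO below 1%. Wells held 6 × 10⁴ cells/ml and were run in duplicate. Controls contained PBS and DMSO at matching dilutions. Incubation was at 37 °C in humidified 5% CO₂. GI₅₀, TGI and LC₅₀ were reported.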
# [2] = Cytotoxicity against human ovarian cancer cells after 48 hrs by coulter counting; conditions: Cancer cell lines; for CC50: read-out: LC50 (the source's name); outline: as §1
# HCT-15 = assay: Growth inhibition of human HCT15 cells at 10 uM after 48 hrs by coulter counting
# Outline: (§2)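 Single-dose primary screen across the full NCI 60-cell-line panel. Stocks were made in DMSO and diluted in PBS to a final DMSO below 1%. Cultures at 6 × 10⁴ cells/ml were run in duplicate wells alongside PBS/DMSO vehicle controls at 37 °C in humidified 5% CO₂. Data were expressed as percent growth of treated cells.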
# UACC-257 = assay: Growth inhibition of human UACC257 cells at 10 uM after 48 hrs by coulter counting
# Outline: (§3)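 Single-dose screen in the NCI 60 human tumor cell line panel (nine subpanels). Compounds dissolved in DMSO and diluted in phosphate buffered saline, keeping final DMSO below 1%. Added in duplicate wells to cells at 6 × 10⁴ cells/ml. Controls held PBS and DMSO at matching dilutions. Incubated at 37 °C, humidified, 5% CO₂. Reported as percent growth of treated cells.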
# CCRF-CEM = assay: Growth inhibition of human CCRF-CEM cells at 10 uM after 48 hrs by coulter counting; conditions: read-out: GI; outline: as §2
# HL-60(TB) = assay: Growth inhibition of human HL-60(TB) cells at 10 uM after 48 hrs by coulter counting; conditions: HL-60, 48 h, read-out: GI
# Outline: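 Test compound was dissolved in DMSO and diluted in phosphate-buffered saline to a final DMSO level below 1%. Dilutions were plated in duplicate with cell culture at 6 × 10⁴ cells/ml. Vehicle controls held PBS and DMSO at matching dilutions. Incubation was at 37 °C, humidified, under 5% CO₂. Data were reported as percent growth of treated cells.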
# K562 = assay: Growth inhibition of human K562 cells at 10 uM after 48 hrs by coulter counting; conditions: K562, 48 h, read-out: GI; outline: as §2
# MOLT-4 = assay: Growth inhibition of human MOLT4 cells at 10 uM after 48 hrs by coulter counting; outline: as §2
# RPMI-8226 = assay: Growth inhibition of human RPMI8226 cells at 10 uM after 48 hrs by coulter counting; outline: as §2
# SR = assay: Growth inhibition of human SR cells at 10 uM after 48 hrs by coulter counting; outline: as §3
# A549 = assay: Growth inhibition of human A549 cells at 10 uM after 48 hrs by coulter counting; conditions: A549, 48 h, read-out: GI; outline: as §2
# EKVX = assay: Growth inhibition of human EKVX cells at 10 uM after 48 hrs by coulter counting; conditions: read-out: GI; outline: as §2
# HOP-62 = assay: Growth inhibition of human HOP62 cells at 10 uM after 48 hrs by coulter counting; outline: as §2
# NCI-H226 = assay: Growth inhibition of human NCI-H226 cells at 10 uM after 48 hrs by coulter counting; conditions: NCI-H226, 48 h, read-out: GI; outline: as §2
# NCI-H23 = assay: Growth inhibition of human NCI-H23 cells at 10 uM after 48 hrs by coulter counting; conditions: NCI-H23, 48 h, read-out: GI; outline: as §2
# NCI-H460 = assay: Growth inhibition of human NCI-H460 cells at 10 uM after 48 hrs by coulter counting; outline: as §2
# NCI-H522 = assay: Growth inhibition of human NCI-H522 cells at 10 uM after 48 hrs by coulter counting; conditions: NCI-H522, 48 h, read-out: GI; outline: as §2
# HCT-116 = assay: Growth inhibition of human HCT116 cells at 10 uM after 48 hrs by coulter counting; outline: as §2
# KM12 = assay: Growth inhibition of human KM12 cells at 10 uM after 48 hrs by coulter counting; outline: as §2
# SF-268 = assay: Growth inhibition of human SF268 cells at 10 uM after 48 hrs by coulter counting; conditions: SF-268, 48 h, read-out: GI; outline: as §2
# SNB-19 = assay: Growth inhibition of human SNB19 cells at 10 uM after 48 hrs by coulter counting; conditions: SNB-19, 48 h, read-out: GI; outline: as §2
# U-251 = assay: Growth inhibition of human U251 cells at 10 uM after 48 hrs by coulter counting; conditions: U-251, 48 h, read-out: GI; outline: as §3
# LOX IMVI = assay: Growth inhibition of human LOXIMVI cells at 10 uM after 48 hrs by coulter counting; outline: as §2
# M14 = assay: Growth inhibition of human M14 cells at 10 uM after 48 hrs by coulter counting; outline: as §2
# MDA-MB-435 = assay: Growth inhibition of human MDA-MB-435 cells at 10 uM after 48 hrs by coulter counting; outline: as §2
# SK-MEL-5 = assay: Growth inhibition of human SK-MEL-5 cells at 10 uM after 48 hrs by coulter counting; conditions: SK-MEL-5, 48 h, read-out: GI; outline: as §2
# NCI/ADR-RES = assay: Growth inhibition of human NCI/ADR-RES cells at 10 uM after 48 hrs by coulter counting; outline: as §2
# A498 = assay: Growth inhibition of human A498 cells at 10 uM after 48 hrs by coulter counting; conditions: A498, 48 h, read-out: GI; outline: as §2
# ACHN = assay: Growth inhibition of human ACHN cells at 10 uM after 48 hrs by coulter counting; outline: as §2
# CAKI-1 = assay: Growth inhibition of human Caki1 cells at 10 uM after 48 hrs by coulter counting; outline: as §2
# MCF7 = assay: Growth inhibition of human MCF7 cells at 10 uM after 48 hrs by coulter counting; conditions: MCF7, 48 h, read-out: GI; outline: as §2
# OVCAR-3 = assay: Growth inhibition of human OVCAR3 cells at 10 uM after 48 hrs by coulter counting; outline: as §2
# OVCAR-8 = assay: Growth inhibition of human OVCAR8 cells at 10 uM after 48 hrs by coulter counting; conditions: OVCAR-8, 48 h, read-out: GI; outline: as §2
# 786-0 = assay: Growth inhibition of human 786-0 cells at 10 uM after 48 hrs by coulter counting; conditions: 786-0, 48 h, read-out: GI; outline: as §2
# SN12C = assay: Growth inhibition of human SN12C cells at 10 uM after 48 hrs by coulter counting; conditions: read-out: GI; outline: as §2
# TK-10 = assay: Growth inhibition of human TK10 cells at 10 uM after 48 hrs by coulter counting; conditions: TK-10, 48 h, read-out: GI; outline: as §3
# [3] = Cytotoxicity against human leukemia cells after 48 hrs by coulter counting; conditions: Leukemia cell; for CC50: read-out: LC50 (the source's name); outline: as §1
smiles,measurement,setting,value
CCN1CC2=C(N=C3SC=CN3C2c2ccc(OC)c(OC)c2)/C(=C/c2ccc(OC)c(OC)c2)C1 (stereo unspecified),GI50,[1],3.3 µM
same,LC50,[1],82.8 µM
same,TGI,[1],26.7 µM
same,GI50,[2],3.2 µM
same,TGI,[2],48.9 µM
same,CC50,[2],90.5 µM
same,inhibition of growth at 10 µM,"HCT-15; HCT-15, 48 h, read-out: GI",75.8%
same,inhibition of growth at 10 µM,"UACC-257; UACC-257, 48 h, read-out: GI",63.2%
same,inhibition of growth at 10 µM,CCRF-CEM,94%
same,inhibition of growth at 10 µM,HL-60(TB),48.3%
same,inhibition of growth at 10 µM,K562,95.2%
same,inhibition of growth at 10 µM,"MOLT-4; MOLT-4, 48 h, read-out: GI",67.9%
same,growth inhibition (GI),RPMI-8226,Active
same,growth inhibition (GI),SR,Active
same,inhibition of growth at 10 µM,A549,61.1%
same,inhibition of growth at 10 µM,EKVX,27.1%
same,inhibition of growth at 10 µM,"HOP-62; HOP-62, 48 h, read-out: GI",84.7%
same,inhibition of growth at 10 µM,NCI-H226,53.2%
same,inhibition of growth at 10 µM,NCI-H23,43.9%
same,growth inhibition (GI),NCI-H460,Active
same,inhibition of growth at 10 µM,NCI-H522,46.1%
same,growth inhibition (GI),HCT-116,Active
same,growth inhibition (GI),KM12,Active
same,inhibition of growth at 10 µM,SF-268,76%
same,inhibition of growth at 10 µM,SNB-19,52.9%
same,inhibition of growth at 10 µM,U-251,90%
same,growth inhibition (GI),LOX IMVI,Active
same,inhibition of growth at 10 µM,"M14; M14, 48 h, read-out: GI",94.3%
same,growth inhibition (GI),MDA-MB-435,Active
same,inhibition of growth at 10 µM,SK-MEL-5,60.9%
same,inhibition of growth at 10 µM,NCI/ADR-RES; read-out: GI,91.2%
same,inhibition of growth at 10 µM,A498,18.4%
same,inhibition of growth at 10 µM,ACHN; read-out: GI,79.5%
same,growth inhibition (GI),CAKI-1,Active
same,inhibition of growth at 10 µM,MCF7,80.5%
same,growth inhibition (GI),OVCAR-3,Active
same,inhibition of growth at 10 µM,OVCAR-8,95.9%
same,inhibition of growth at 10 µM,786-0,> 10%
same,inhibition of growth at 10 µM,SN12C,83.1%
same,inhibition of growth at 10 µM,TK-10,46.5%
same,GI50,[3],2.6 µM
same,TGI,[3],30.7 µM
same,CC50,[3],> 100 µM
CCN1CC2=C(N=C3SC=C(C)N3C2c2ccc(OC)c(OC)c2)/C(=C/c2ccc(OC)c(OC)c2)C1 (stereo unspecified),GI50,[1],5.7 µM
same,LC50,[1],> 100 µM
same,TGI,[1],40.1 µM
same,GI50,[2],3.8 µM
same,TGI,[2],49.7 µM
same,CC50,[2],> 100 µM
same,growth inhibition (GI),HCT-15,Active
same,growth inhibition (GI),UACC-257,Active
same,inhibition of growth at 10 µM,CCRF-CEM,97.8%
same,inhibition of growth at 10 µM,HL-60(TB),72.1%
same,inhibition of growth at 10 µM,K562,96.4%
same,growth inhibition (GI),MOLT-4,Active
same,growth inhibition (GI),RPMI-8226,Active
same,growth inhibition (GI),SR,Active
same,inhibition of growth at 10 µM,A549,93.2%
same,inhibition of growth at 10 µM,EKVX,37.5%
same,growth inhibition (GI),HOP-62,Active
same,inhibition of growth at 10 µM,NCI-H226,98.2%
same,inhibition of growth at 10 µM,NCI-H23,67.6%
same,growth inhibition (GI),NCI-H460,Active
same,inhibition of growth at 10 µM,NCI-H522,61.7%
same,growth inhibition (GI),HCT-116,Active
same,growth inhibition (GI),KM12,Active
same,inhibition of growth at 10 µM,SF-268,89.4%
same,inhibition of growth at 10 µM,SNB-19,61%
same,inhibition of growth at 10 µM,U-251,97.9%
same,growth inhibition (GI),LOX IMVI,Active
same,growth inhibition (GI),M14,Active
same,growth inhibition (GI),MDA-MB-435,Active
same,inhibition of growth at 10 µM,SK-MEL-5,87.2%
same,growth inhibition (GI),NCI/ADR-RES,Active
same,inhibition of growth at 10 µM,A498,53.8%
same,growth inhibition (GI),ACHN,Active
same,growth inhibition (GI),CAKI-1,Active
same,inhibition of growth at 10 µM,MCF7,84.5%
same,growth inhibition (GI),OVCAR-3,Active
same,inhibition of growth at 10 µM,OVCAR-8,96.5%
same,inhibition of growth at 10 µM,786-0,69.9%
same,inhibition of growth at 10 µM,SN12C,93.7%
same,inhibition of growth at 10 µM,TK-10,98.8%
same,GI50,[3],4 µM
same,TGI,[3],81.9 µM
same,CC50,[3],> 100 µM
